Laboratory results as given in ChEMBL document CHEMBL4480454, “Parvifoline Derivatives as Tubulin Polymerization Inhibitors” (J Nat Prod, 2019).
Active and inactive are the calls of the source. The rule behind the calls is not given here.

Tests used:
HCT-116 = experiment: Cytotoxicity against human HCT116 cells assessed as reduction in cell viability after 72 hrs by SRB assay; assay type: functional, cell-based; conditions: HCT-116, 72 h
HeLa = experiment: Cytotoxicity against human HeLa cells assessed as reduction in cell viability after 72 hrs by SRB assay; assay type: functional, cell-based
Sus scrofa [1] = species: Sus scrofa; experiment: Inhibition of porcine brain tubulin alpha/beta polymerization at 10 uM measured every minute for 60 mins relative to colchicine
Method in brief: (§1)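 Turbidity assay with porcine brain α,β-tubulin (97%), final 2 mg/mL, in pH 6.9 buffer of 80.0 mM PIPES sesquisodium, 2.0 mM MgCl2, 0.5 mM EGTA and 1.0 mM GTP. Tubulin added at 0 °C to compound in DMSO, then A450 read every minute for 60 min at 37 °C. Time-zero reading subtracted. […] Triplicate; ANOVA with Tukey test.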

Sus scrofa [2] = species: Sus scrofa; experiment: Competitive inhibition of colchicine binding to porcine brain tubulin alpha/beta polymerization at 10 to 50 uM preincubated for 30 mins followed by 5 uM colchicine addition and measured after 60 mins by fluorescence assay
Method in brief: (§2)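 Porcine brain α,β-tubulin (97%) in general buffer pH 6.9 (80.0 mM PIPES sesquisodium, 2.0 mM MgCl2, 0.5 mM EGTA), no GTP, final 1 mg/mL, added at 0 °C to compound in DMSO (final 10, 20, 50 μM). […] DMSO control included.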

Sus scrofa [3] = species: Sus scrofa; experiment: Inhibition of porcine brain tubulin alpha/beta polymerization at 50 uM measured every minute for 90 mins relative to colchicine
Sus scrofa [4] = species: Sus scrofa; experiment: Inhibition of porcine brain tubulin alpha/beta polymerization at 50 uM measured every minute for 60 mins relative to colchicine; method in brief: as §1
Sus scrofa [5] = species: Sus scrofa; experiment: Inhibition of porcine brain tubulin alpha/beta polymerization at 10 uM measured every minute for 90 mins relative to colchicine
Sus scrofa [6] = species: Sus scrofa; experiment: Competitive inhibition of colchicine binding to porcine brain tubulin alpha/beta polymerization at 10 to 50 uM preincubated for 30 mins followed by 50 uM colchicine addition and measured after 60 mins by fluorescence assay; method in brief: as §2
Sus scrofa [7] = species: Sus scrofa; experiment: Induction of porcine brain tubulin alpha/beta polymerization at 10 uM measured every minute for 30 mins

SMILES: COc1cc2c(c(OC)c1OC)-c1ccc(OC)c(=O)cc1[C@@H](NC(C)=O)CC2 [COLCHICINE]
- IC50 (HCT-116): 40 nM
- IC50 (HeLa): 11 nM

SMILES: C/C1=C/CC[C@@H](C)c2cc(O)c(C)cc2C1
- inhibition (Sus scrofa [1]): 24.4%
- inhibition (Sus scrofa [2]): inactive
- inhibition (Sus scrofa [3]): 66.7%
- inhibition (Sus scrofa [4]): 54.6%
- inhibition (Sus scrofa [5]): 51%
- inhibition (Sus scrofa [6]): Active
- Activity (Sus scrofa [7]): Active

SMILES: Cc1cc2c(cc1OC(=O)c1ccccc1)[C@@]1(C)CCC[C@H](C)[C@@H]2O1
- inhibition (Sus scrofa [1]): 9.2%
- inhibition (Sus scrofa [3]): -5.7%
- inhibition (Sus scrofa [4]): -3.4%
- inhibition (Sus scrofa [5]): 2.1%

SMILES: Cc1cc2c(cc1O)[C@H](C)CCC[C@]1(C)O[C@H]21
- inhibition (Sus scrofa [1]): 30.3%
- inhibition (Sus scrofa [3]): 36.9%
- inhibition (Sus scrofa [4]): 19.3%
- inhibition (Sus scrofa [5]): 8.3%

SMILES: Cc1cc2c(cc1OC(=O)c1ccccc1)[C@H](C)CC[C@@H]1O[C@]1(C)C2
- inhibition (Sus scrofa [1]): 30.3%
- inhibition (Sus scrofa [3]): 42.2%
- inhibition (Sus scrofa [4]): 10.9%
- inhibition (Sus scrofa [5]): 47.9%

SMILES: Cc1cc2c(cc1OC(=O)c1ccccc1)[C@H](C)CCC[C@]1(C)O[C@H]21
- inhibition (Sus scrofa [1]): 89.9%
- IC50 (HCT-116): 5000 nM
- inhibition (Sus scrofa [2]): inactive
- inhibition (Sus scrofa [3]): 78.5%
- inhibition (Sus scrofa [4]): 51.8%
- inhibition (Sus scrofa [5]): 97.9%
- IC50 (HeLa): 3300 nM
- inhibition (Sus scrofa [6]): inactive

SMILES: C/C1=C/CC[C@@H](C)c2cc(OC(=O)c3ccccc3)c(C)cc2C1
- inhibition (Sus scrofa [1]): 11.8%
- inhibition (Sus scrofa [3]): 58.9%
- inhibition (Sus scrofa [4]): 46.2%
- inhibition (Sus scrofa [5]): 56.3%

SMILES: Cc1cc2c(cc1O)[C@H](C)CC[C@@H]1O[C@]1(C)C2
- inhibition (Sus scrofa [1]): 48.7%
- inhibition (Sus scrofa [2]): inactive
- inhibition (Sus scrofa [3]): 44.7%
- inhibition (Sus scrofa [4]): 33.6%
- inhibition (Sus scrofa [5]): 46.9%
- inhibition (Sus scrofa [6]): Active

SMILES: Cc1cc2c(cc1OC(=O)c1ccccc1)[C@@]1(C)CC[C@H](O1)[C@H](C)C2
- inhibition (Sus scrofa [1]): 26.1%
- inhibition (Sus scrofa [3]): 46.9%
- inhibition (Sus scrofa [4]): 76.9%

SMILES: Cc1cc2c(cc1O)[C@@]1(C)CCC[C@H](C)[C@@H]2O1
- inhibition (Sus scrofa [1]): 38.7%
- inhibition (Sus scrofa [3]): 62.5%
- inhibition (Sus scrofa [4]): 76.1%
- inhibition (Sus scrofa [5]): 21.9%

SMILES: Cc1cc2c(cc1O)[C@@]1(C)CC[C@H](O1)[C@H](C)C2
- inhibition (Sus scrofa [1]): 40.2%
- inhibition (Sus scrofa [3]): 67%
- inhibition (Sus scrofa [4]): 66.3%
- inhibition (Sus scrofa [5]): 43.7%

SMILES: C/C1=C/c2cc(C)c(O)cc2[C@H](C)CCC1
- inhibition (Sus scrofa [3]): 56.2%
- inhibition (Sus scrofa [5]): 58.1%

SMILES: C/C1=C/c2cc(C)c(OC(=O)c3ccccc3)cc2[C@H](C)CCC1
- inhibition (Sus scrofa [1]): 38.7%
- inhibition (Sus scrofa [3]): 106%
- inhibition (Sus scrofa [4]): 86.6%
- inhibition (Sus scrofa [5]): 35.4%
